Reference: ChEMBL document CHEMBL1123677, “Structure-activity studies of 5-[[4-(4,5-dihydro-2-oxazolyl) phenoxy]alkyl]-3-methylisoxazoles: inhibitors of picornavirus uncoating” (J Med Chem, 1987)
Values after ≈ are worked out from the molar mass of the structure shown. Active and inactive are the calls of the source. The calls are words filed in the database; no cut-off is given here.

Tests used:
[1] = Partition coefficient (logP); format: physicochemical; conditions: octanol/water
[2] = test system: rhinovirus A2; experiment: Antirhinovirus activity was assessed and the maximum testable concentration that causes no apparent effects on the cell monolayers was determined against HRV-2 virus in vitro.; format: functional, human rhinovirus type 2
[3] = test system: Human rhinovirus sp.; experiment: Mean of MIC's was determined for the five types of virus like HRV-2, HRV-1A,HRV-22,HRV-41 and HRV-50; format: functional
Procedure, shortened: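 MIC measured by plaque reduction against HRV-2 first. The value is the mean of the MICs across these five serotypes.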

[4] = test system: rhinovirus B14; experiment: Tested for antirhinoviral activity against the rhinovirus serotype 14; format: functional, human rhinovirus type 14; conditions: Rhinovirus B
Procedure, shortened: (§1)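 Selected compounds were tested across a 15-serotype rhinovirus panel: the five secondary serotypes plus 10 more. An MIC was recorded for each serotype. MIC80, the concentration inhibiting 80% of serotypes tested, was also derived from this panel.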

[5] = test system: rhinovirus A2; experiment: Tested for antirhinoviral activity against the rhinovirus serotype 2; format: functional, human rhinovirus type 2; conditions: Rhinovirus A; procedure, shortened: as §1
[6] = test system: rhinovirus A21; experiment: Tested for antirhinoviral activity against the rhinovirus serotype 21; format: functional; conditions: Rhinovirus A; procedure, shortened: as §1
[7] = test system: rhinovirus A22; experiment: Tested for antirhinoviral activity against the rhinovirus serotype 22; format: functional; conditions: Rhinovirus A; procedure, shortened: as §1
[8] = test system: rhinovirus A25; experiment: Tested for antirhinoviral activity against the rhinovirus serotype 25; format: functional; conditions: Rhinovirus A; procedure, shortened: as §1
[9] = test system: rhinovirus A30; experiment: Tested for antirhinoviral activity against the rhinovirus serotype 30; format: functional; conditions: Rhinovirus A; procedure, shortened: as §1
[10] = test system: rhinovirus A41; experiment: Tested for antirhinoviral activity against the rhinovirus serotype 41; format: functional; conditions: Rhinovirus A; procedure, shortened: as §1
[11] = test system: rhinovirus A50; experiment: Tested for antirhinoviral activity against the rhinovirus serotype 50; format: functional; conditions: Rhinovirus A; procedure, shortened: as §1
[12] = test system: rhinovirus B6; experiment: Tested for antirhinoviral activity against the rhinovirus serotype 6; format: functional; conditions: Rhinovirus B; procedure, shortened: as §1
[13] = test system: rhinovirus A67; experiment: Tested for antirhinoviral activity against the rhinovirus serotype 67; format: functional; conditions: Rhinovirus A; procedure, shortened: as §1
[14] = test system: rhinovirus B86; experiment: Tested for antirhinoviral activity against the rhinovirus serotype 86; format: functional; conditions: Rhinovirus B; procedure, shortened: as §1
[15] = test system: rhinovirus A89; experiment: Tested for antirhinoviral activity against the rhinovirus serotype 89; format: functional, human rhinovirus type 89; conditions: Rhinovirus A; procedure, shortened: as §1
[16] = test system: rhinovirus A15; experiment: Tested for antirhinoviral activity against the rhinovirus serotype 15; format: functional; conditions: Rhinovirus A; procedure, shortened: as §1
[17] = test system: Human rhinovirus 1A; experiment: Tested for antirhinoviral activity against the rhinovirus serotype 1A; format: functional; procedure, shortened: as §1
[18] = test system: rhinovirus A1B; experiment: Tested for antirhinoviral activity against the rhinovirus serotype 1B; format: functional, human rhinovirus type 1b; conditions: Rhinovirus A; procedure, shortened: as §1
[19] = test system: rhinovirus A2; experiment: Antiviral activity determined by ability to inhibit the HRV-2( human rhinovirus type -2) virus by plaque reduction assay in vitro; format: functional; conditions: Rhinovirus A
Procedure, shortened: (§2)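 Plaque reduction assay against human rhinovirus type 2 (HRV-2), following an earlier reported method. The value is the MIC, the minimum inhibitory concentration.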

[20] = test system: human rhinovirus (15-serotype panel); experiment: Antirhinovirus activity was determined by the ability to inhibit the growth of 80% of a panel of 15 human rhinovirus serotypes
[21] = test system: rhinovirus A25; experiment: Tested for antirhinoviral activity against the rhinovirus serotype 25; IA is inactive; format: functional, organism-based; procedure, shortened: as §1
[22] = test system: rhinovirus A2; experiment: Antirhinovirus activity was determined by the ability to inhibit the HRV-2 (human rhinovirus type -2) virus by plaque reduction assay in vitro; format: functional; conditions: Rhinovirus A; procedure, shortened: as §2

Compound	logP [1]	MIC [3] [µM]	MIC [4] [µM]	MIC [5] [µM]	MIC [6] [µM]	MIC [7] [µM]	MIC [8] [µM]	MIC [9] [µM]	MIC [10] [µM]	MIC [11] [µM]	MIC [12] [µM]	MIC [13] [µM]	MIC [14] [µM]	MIC [15] [µM]	MIC [16] [µM]	MIC [17] [µM]	MIC [18] [µM]	MIC [19] [µM]	MIC80 [20] [µM]	MTL [2] [µM]	also measured
CCc1cc(C2=NCCO2)ccc1OCCCCCc1cc(C)no1	4.71	1.8 (≈ 0.616 µg/mL)	1.1 (≈ 0.377 µg/mL)	0.06 (≈ 0.0205 µg/mL)	0.04 (≈ 0.0137 µg/mL)	0.1 (≈ 0.0342 µg/mL)	4 (≈ 1.37 µg/mL)	0.1 (≈ 0.0342 µg/mL)	6.7 (≈ 2.29 µg/mL)	0.1 (≈ 0.0342 µg/mL)	3.2 (≈ 1.1 µg/mL)	0.3 (≈ 0.103 µg/mL)	1.9 (≈ 0.651 µg/mL)	0.07 (≈ 0.024 µg/mL)	0.4 (≈ 0.137 µg/mL)	2 (≈ 0.685 µg/mL)	0.09 (≈ 0.0308 µg/mL)	0.06 (≈ 0.0205 µg/mL)	2 (≈ 0.685 µg/mL)	9.1	–
Cc1cc(CCCCCCCOc2ccc(C3=NCCO3)cc2)on1 [DISOXARIL]	–	> 18	–	–	–	–	–	–	–	–	–	–	–	–	–	–	–	3.5 (≈ 1.2 µg/mL)	–	18	–
Cc1cc(CCCCCOc2ccc(C3=NCCO3)c(C)c2)on1	–	> 18	–	–	–	–	–	–	–	–	–	–	–	–	–	–	–	0.41 (≈ 0.135 µg/mL)	15 (≈ 4.93 µg/mL)	19	–
Cc1cc(CCCCCCCOc2ccc(C3=NCCO3)cc2Cl)on1	–	2.3 (≈ 0.867 µg/mL)	–	–	–	–	–	–	–	–	–	–	–	–	–	–	–	0.1 (≈ 0.0377 µg/mL)	2.8 (≈ 1.06 µg/mL)	17	–
Cc1cc(CCCCCOc2ccc(C3=NCCO3)cc2C(C)C)on1	–	> 50	–	–	–	–	–	–	–	–	–	–	–	–	–	–	–	0.2 (≈ 0.0713 µg/mL)	–	2.2	–
CCC(=O)Nc1cc(C2=NCCO2)ccc1OCCCCCc1cc(C)no1	–	–	–	–	–	–	–	–	–	–	–	–	–	–	–	–	–	7.3 (≈ 2.81 µg/mL)	–	16	–
COc1cc(C2=NCCO2)ccc1OCCCCCc1cc(C)no1	3.44	4.5 (≈ 1.55 µg/mL)	1.7 (≈ 0.585 µg/mL)	0.3 (≈ 0.103 µg/mL)	0.2 (≈ 0.0689 µg/mL)	0.8 (≈ 0.276 µg/mL)	–	0.2 (≈ 0.0689 µg/mL)	14 (≈ 4.82 µg/mL)	0.4 (≈ 0.138 µg/mL)	1 (≈ 0.344 µg/mL)	1 (≈ 0.344 µg/mL)	1.9 (≈ 0.654 µg/mL)	0.7 (≈ 0.241 µg/mL)	0.6 (≈ 0.207 µg/mL)	6.7 (≈ 2.31 µg/mL)	1.8 (≈ 0.62 µg/mL)	0.3 (≈ 0.103 µg/mL)	1.9 (≈ 0.654 µg/mL)	37	IA [21]: inactive
Cc1cc(CCCCCOc2ccc(C3=NCCO3)cc2F)on1	–	> 9.3	–	–	–	–	–	–	–	–	–	–	–	–	–	–	–	0.4 (≈ 0.133 µg/mL)	–	9.3	–
CC(=O)c1cc(C2=NCCO2)ccc1OCCCCCc1cc(C)no1	3.28	1.1 (≈ 0.392 µg/mL)	7.3 (≈ 2.6 µg/mL)	0.1 (≈ 0.0356 µg/mL)	5.3 (≈ 1.89 µg/mL)	0.1 (≈ 0.0356 µg/mL)	2.2 (≈ 0.784 µg/mL)	0.3 (≈ 0.107 µg/mL)	2.9 (≈ 1.03 µg/mL)	0.2 (≈ 0.0713 µg/mL)	5.1 (≈ 1.82 µg/mL)	0.6 (≈ 0.214 µg/mL)	6.5 (≈ 2.32 µg/mL)	2 (≈ 0.713 µg/mL)	0.4 (≈ 0.143 µg/mL)	2.2 (≈ 0.784 µg/mL)	0.3 (≈ 0.107 µg/mL)	0.1 (≈ 0.0356 µg/mL)	5.1 (≈ 1.82 µg/mL)	6.5	–

Continued by falling MIC [3], values first:

logP [1]	MIC [3] [µM]	MIC [4] [µM]	MIC [5] [µM]	MIC [6] [µM]	MIC [7] [µM]	MIC [8] [µM]	MIC [9] [µM]	MIC [10] [µM]	MIC [11] [µM]	MIC [12] [µM]	MIC [13] [µM]	MIC [14] [µM]	MIC [15] [µM]	MIC [16] [µM]	MIC [17] [µM]	MIC [18] [µM]	MIC [19] [µM]	MIC80 [20] [µM]	Compound	MTL [2] [µM]	also measured
4.93	1.1 (≈ 0.39 µg/mL)	3.4 (≈ 1.21 µg/mL)	0.08 (≈ 0.0284 µg/mL)	0.4 (≈ 0.142 µg/mL)	0.5 (≈ 0.177 µg/mL)	3.4 (≈ 1.21 µg/mL)	0.8 (≈ 0.284 µg/mL)	3.4 (≈ 1.21 µg/mL)	0.4 (≈ 0.142 µg/mL)	1.7 (≈ 0.603 µg/mL)	1.1 (≈ 0.39 µg/mL)	2.1 (≈ 0.744 µg/mL)	0.6 (≈ 0.213 µg/mL)	1.6 (≈ 0.567 µg/mL)	1.4 (≈ 0.496 µg/mL)	0.1 (≈ 0.0354 µg/mL)	0.08 (≈ 0.0284 µg/mL)	2.1 (≈ 0.744 µg/mL)	C=CCc1cc(C2=NCCO2)ccc1OCCCCCc1cc(C)no1	8.8	–
–	1 (≈ 0.349 µg/mL)	2.4 (≈ 0.837 µg/mL)	0.06 (≈ 0.0209 µg/mL)	0.07 (≈ 0.0244 µg/mL)	0.1 (≈ 0.0349 µg/mL)	2.4 (≈ 0.837 µg/mL)	0.07 (≈ 0.0244 µg/mL)	3.5 (≈ 1.22 µg/mL)	0.2 (≈ 0.0698 µg/mL)	0.6 (≈ 0.209 µg/mL)	0.23 (≈ 0.0802 µg/mL)	0.9 (≈ 0.314 µg/mL)	0.03 (≈ 0.0105 µg/mL)	0.2 (≈ 0.0698 µg/mL)	1 (≈ 0.349 µg/mL)	0.2 (≈ 0.0698 µg/mL)	0.06 (≈ 0.0209 µg/mL)	1 (≈ 0.349 µg/mL)	Cc1cc(CCCCCOc2ccc(C3=NCCO3)cc2Cl)on1	8.9	–
–	1 (≈ 0.335 µg/mL)	–	–	–	–	–	–	–	–	–	–	–	–	–	–	–	0.2 (≈ 0.067 µg/mL)	3.6 (≈ 1.21 µg/mL)	Cc1cc(CCCCOc2ccc(C3=NCCO3)cc2Cl)on1	9.3	–
4.42	0.4 (≈ 0.157 µg/mL)	2 (≈ 0.787 µg/mL)	0.05 (≈ 0.0197 µg/mL)	0.01 (≈ 0.00393 µg/mL)	0.05 (≈ 0.0197 µg/mL)	1.8 (≈ 0.708 µg/mL)	0.08 (≈ 0.0315 µg/mL)	1.4 (≈ 0.551 µg/mL)	0.1 (≈ 0.0393 µg/mL)	1.1 (≈ 0.433 µg/mL)	0.2 (≈ 0.0787 µg/mL)	1.4 (≈ 0.551 µg/mL)	0.02 (≈ 0.00787 µg/mL)	0.2 (≈ 0.0787 µg/mL)	0.5 (≈ 0.197 µg/mL)	0.1 (≈ 0.0393 µg/mL)	–	1.4 (≈ 0.551 µg/mL)	Cc1cc(CCCCCOc2ccc(C3=NCCO3)cc2Br)on1	7.9	MIC [22]: 0.04 µM (≈ 0.0157 µg/mL)
